Source: ChEMBL document CHEMBL1765020, “Synthesis and structure-affinity relationships of novel dibenzylideneacetone derivatives as probes for β-amyloid plaques” (J Med Chem, 2011)

Experiment: Displacement of [125I]IMPY from amyloid beta (1 to 42) aggregate after 2 hrs by gamma counting
Method in brief: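 Competition binding in 1 mL PBS (0.2 M, pH 7.4). Aggregated Aβ1-42 fibrils (60 nM final) with [125I]IMPY and inhibitor at 10^-5 to 10^-10 M, added in ethanol. Nonspecific binding was defined with 1 μM IMPY. Incubated 2 h at 37 °C with shaking, then vacuum-filtered through glass fibre filters and the bound fraction gamma-counted. IC50 was converted to Ki by Cheng-Prusoff; triplicate, mean ± SD.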

SMILES | Ki [nM]
Nc1ccc(/C=C/C(=O)/C=C/c2ccc(I)cc2)cc1 | 7
CN(C)c1ccc(/C=C/C(=O)/C=C/c2cccs2)cc1 | 5.3
CN(C)c1ccc(/C=C/C(=O)/C=C/c2ccccc2OCc2ccccc2)cc1 | 18.6
O=C(/C=C/c1ccc(Cl)cc1)/C=C/c1ccc(Cl)cc1 | 9
COc1cc(OC)c(/C=C/C(=O)/C=C/c2ccc(N(C)C)cc2)c(OC)c1 | 39.1
CN(C)c1ccc(/C=C/C(=O)/C=C/c2cc(C(F)(F)F)cc(C(F)(F)F)c2)cc1 | 4
CN(C)c1ccc(/C=C2\CCC/C(=C\c3ccc(N(C)C)cc3)C2=O)cc1 | 1
COc1cc(/C=C/C(=O)/C=C/c2ccc(N(C)C)cc2)ccc1OCc1ccccc1 | 4.1
COc1cc(/C=C/C(=O)/C=C/c2ccc(N(C)C)cc2)cc(OC)c1 | 4.7
CN(C)c1ccc(/C=C/C(=O)/C=C/c2ccco2)cc1 | 8.5
CN(C)c1ccc(/C=C/C(=O)/C=C/c2cc([N+](=O)[O-])ccc2OCc2ccccc2)cc1 | 33.3
CN(C)c1ccc(/C=C/C(=O)/C=C/c2ccc(Br)s2)cc1 | 3.8
O=C(/C=C/c1ccccc1)/C=C/c1ccccc1 | 242
O=C1/C(=C/c2ccc(Cl)cc2)CCC/C1=C\c1ccc(Cl)cc1 | 11.4
CN(C)c1ccc(/C=C/C(=O)/C=C/c2c(Cl)cccc2Cl)cc1 | 18.5
COc1cc(/C=C/C(=O)/C=C/c2ccc(N(C)C)cc2)cc(OC)c1OC | 5.2
CN(C)c1ccc(/C=C/C(=O)/C=C/c2cccc(Oc3ccccc3)c2)cc1 | 3.8
COc1cc(/C=C/C(=O)CC(=O)/C=C/c2ccc(O)c(OC)c2)ccc1O [CURCUMIN] | 49.8
CN(C)c1ccc(/C=C/C(=O)/C=C/c2ccc(N(c3ccccc3)c3ccccc3)cc2)cc1 | 131
CN(C)c1ccc(/C=C/C(=O)/C=C/c2ccc(-c3ccc(Br)s3)s2)cc1 | 11.7
CN(C)c1ccc(/C=C/C(=O)/C=C/c2cc(Br)ccc2O)cc1 | 16.2
CN(C)c1ccc(/C=C/C(=O)/C=C/c2c(F)cccc2Cl)cc1 | 9.2
CN(C)c1ccc(/C=C/C(=O)/C=C/c2ccccc2[N+](=O)[O-])cc1 | 18.8
O=C1/C(=C/c2ccccc2)CCC/C1=C\c1ccccc1 [2,6-DIBENZYLIDENECYCLOHEXANONE] | 704
CN(C)c1ccc(/C=C/C(=O)/C=C/c2ccc[nH]2)cc1 | 5.8
CN(C)c1ccc(/C=C/C(=O)/C=C/c2ccc(OC(c3ccccc3)(c3ccccc3)c3ccccc3)cc2)cc1 | 2.8
COc1ccc(/C=C2\CCC/C(=C\c3ccc(OC)cc3)C2=O)cc1 | 24.8

Other lines, results leading:

Ki [nM] | SMILES
4.2 | CN(C)c1ccc(/C=C/C(=O)/C=C/c2ccc3[nH]ccc3c2)cc1
6.5 | COc1ccc(/C=C/C(=O)/C=C/c2ccc(OC)cc2)cc1
3.7 | CN(C)c1ccc(/C=C/C(=O)/C=C/c2ccc(F)cc2)cc1
0.7 | COc1ccc(/C=C/C(=O)/C=C/c2ccc(N(C)C)cc2)cc1
13.7 | CN(C)c1ccc(/C=C/C(=O)/C=C/c2cccc(N)c2)cc1
15.7 | CCN(CC)c1ccc(/C=C/C(=O)/C=C/c2ccc(N(C)C)cc2)cc1
3.7 | CN(C)c1ccc(/C=C/C(=O)/C=C/c2ccc(N)cc2)cc1
2640 | CNc1ccccc1/C=C/C(=O)/C=C/c1ccc(N(C)C)cc1
28.2 | CN(C)c1ccc(/C=C/C(=O)/C=C/c2ccccc2O)cc1
2.9 | CNc1ccc(/C=C/C(=O)/C=C/c2ccc(N(C)C)cc2)cc1
6.8 | CN(C)c1ccc(/C=C/C(=O)/C=C/c2ccc(O)cc2)cc1
4 | CN(C)c1ccc(/C=C/C(=O)/C=C/c2cccc([N+](=O)[O-])c2)cc1
8.4 | CN(C)c1ccc(/C=C/C(=O)/C=C/c2ccccc2N)cc1
2 | CN(C)c1ccc(/C=C/C(=O)/C=C/c2ccc(OCc3ccccc3)cc2)cc1
5.4 | COc1ccc(/C=C/C(=O)/C=C/c2ccc(N(C)C)cc2)cc1OC
1.2 | CN(C)c1ccc(/C=C/C(=O)/C=C/c2cccc(F)c2)cc1
23 | CN(C)c1ccc(/C=C/C(=O)/C=C/c2ccccn2)cc1
1.3 | Cc1ccc(/C=C/C(=O)/C=C/c2ccc(N(C)C)cc2)cc1
2.7 | CN(C)c1ccc(/C=C/C(=O)/C=C/c2ccc(N(C)C)cc2)cc1

Ki [nM] | SMILES
8.1 | CNc1cccc(/C=C/C(=O)/C=C/c2ccc(N(C)C)cc2)c1
4.8 | CN(C)c1ccc(/C=C/C(=O)/C=C/c2ccc(I)nc2)cc1
0.8 | CN(C)c1ccc(/C=C/C(=O)/C=C/c2ccc(C(F)(F)F)cc2)cc1
2.5 | COc1ccc2cc(/C=C/C(=O)/C=C/c3ccc(N(C)C)cc3)ccc2c1
2.3 | CN(C)c1ccc(/C=C/C(=O)/C=C/c2ccc(Br)nc2)cc1
4.4 | CN(C)c1ccc(/C=C/C(=O)/C=C/c2ccc(OCCOCCF)cc2)cc1
2.2 | CN(C)c1ccc(/C=C/C(=O)/C=C/c2ccc(Cl)nc2)cc1
2.8 | COc1ccc(/C=C/C(=O)/C=C/c2ccc(N(C)C)cc2)c(OC)c1
8 | CN(C)c1ccc(/C=C/C(=O)/C=C/c2cccc(N(C)C)c2)cc1
1.8 | CN(C)c1ccc(/C=C/C(=O)/C=C/c2ccc3c(c2)OCO3)cc1
5.2 | CN(C)c1ccc(/C=C/C(=O)/C=C/c2ccc([N+](=O)[O-])cc2)cc1
1.1 | CN(C)c1ccc(/C=C/C(=O)/C=C/c2ccc(Cl)cc2)cc1
78.1 | CN(C)c1ccc(/C=C/C(=O)/C=C/c2ccc(C(=O)O)cc2)cc1
0.9 | CN(C)c1ccc(/C=C/C(=O)/C=C/c2ccccc2Cl)cc1
5.6 | CN(C)c1ccc(/C=C/C(=O)/C=C/c2ccc(OCCF)cc2)cc1
1.2 | CN(C)c1ccc(/C=C/C(=O)/C=C/c2ccccc2)cc1
5.5 | CN(C)c1ccc(/C=C/C(=O)/C=C/c2cccc(I)c2)cc1
2.8 | CN(C)c1ccc(/C=C/C(=O)/C=C/c2ccc(Br)cc2)cc1
1.9 | CN(C)c1ccc(/C=C/C(=O)/C=C/c2cccc(Br)c2)cc1
